Results from different studies.
Compare with care: the assays were run in different laboratories.
Observed: enzyme activity
Mode: inhibitor
CDK5 with p35: Cyclin-dependent kinase 5, with p35 (CDK5, Homo sapiens, UniProt Q00535)
CDK5 with p25: Cyclin-dependent kinase 5, with p25 (CDK5, Homo sapiens, UniProt Q00535)

SMILES	target	test	conditions	remaining activity [%]
O=C(Nc1cnn(-c2csc(C(=O)NC3COC3)c2)c1)Nc1c(F)cccc1Cl	CDK5 with p35		5 µM	94.3
COc1cc(Cl)c(C(=O)N[C@@H](CN[C@H]2CC[C@@H](N)CC2)Cc2ccc(C#N)cc2)cc1-c1ccc(CN[C@H](C)c2ccc(C)cc2)o1	CDK5 with p25		1 µM	102
Cc1cnc(NC2CCOCC2)nc1-n1cnc(C(=O)NC(CN)c2cc(F)cc(Cl)c2)c1 (centres unmarked)	CDK5 with p25	radiometric	1 µM	2
Cc1sc(C(=O)NC2COC2)cc1-n1cc(NC(=O)Nc2c(F)cccc2Cl)cn1	CDK5 with p35		10 µM	103
CCCOc1ccc(OC)c(F)c1C(=O)c1ccc(C(=O)N[C@@H]2CNC[C@H]2NC(=O)c2ccc3[nH]ncc3c2)cc1	CDK5 with p25		0.1 µM	112
O=C(Nc1cnn(-c2csc(C(=O)NC3COC3)c2)c1)Nc1ccccc1Cl	CDK5 with p35		5 µM	95.4
CC(C)(C)c1nc(-c2cccc(NS(=O)(=O)c3c(F)cccc3F)c2F)c(-c2ccnc(N)n2)s1	CDK5 with p35	radiometric	1 µM	82
CC(C)(O)[C@H]1CC[C@H](Nc2ccc3ncc(-c4cccc(C(F)(F)F)c4)n3n2)CC1	CDK5 with p25		1 µM	92.2
Cc1ccc(C(=O)Nc2ccc(CN3CCN(C)CC3)c(C(F)(F)F)c2)cc1C#Cc1cnc2cccnn12	Cyclin-dependent kinase 5 (CDK5, Homo sapiens, UniProt Q00535)		23.5 nM	98
CC[C@H](C)[C@H](NC(=O)[C@H](CCC(N)=O)NC(=O)[C@H](CC(C)C)NC(=O)[C@H](CCSC)NC(=O)[C@H](CCCCN)NC(=O)[C@H](CO)NC(=O)[C@H](CO)NC(=O)[C@H](CCSC)NC(=O)[C@H](CC(C)C)NC(=O)[C@H](CC(N)=O)NC(=O)[C@@H](NC(=O)[C@@H](NC(=O)[C@H](CO)NC(=O)[C@H](CC(C)C)NC(=O)[C@H](CS)NC(=O)[C@H](CCCNC(=N)N)NC(=O)[C@H](CC(=O)O)NC(=O)[C@H](Cc1c[nH]c2ccccc12)NC(=O)[C@H](Cc1ccccc1)NC(=O)[C@H](C)NC(=O)[C@H](CCC(=O)O)NC(=O)[C@@H](N)CCCCN)C(C)C)[C@@H](C)CC)C(=O)N[C@@H](CC(N)=O)C(=O)N[C@@H](C)C(=O)O	CDK5 with p25	radiometric	500 µM, 20 min	28
CCN(CC)c1ccc(C2=NNC(=O)CC2C)cc1[N+](=O)[O-] (centres unmarked)	CDK5 with p25		10 µM	113
